Laboratory results reported in ChEMBL document CHEMBL1123508, “Relationship between lipophilic character and urinary excretion of nitroimidazoles and nitrothiazoles in rats” (J Med Chem, 1986).

How the values were obtained:
[1] = Partition coefficient (logP); conditions: octanol/water
[2] = (§1) The amount of the unchanged form of compound detected in the urine samples collected at 0-18 hr after the treatment by HPLC technique; assay type: ADME, organism-based; conditions: rat, read-out: Amount excreted
Method in brief: (§2)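 Female Sprague-Dawley rats (200 ± 20 g) on chow diet, three per compound, dosed ip in Me2SO (50 μmol mL⁻¹ kg⁻¹). Urine pooled over 0-18 h. One mL urine was spiked with internal standard and extracted, the residue was taken up in 200 μL methanol, and 10-20 μL was injected for HPLC of the unchanged drug. Values expressed as log (percent × 10) of dose.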

[3] = The amount of unchanged compound detected in urine collected at 0-18 hr after treatment; conditions: rat
[4] = The amount of unchanged compound in urine collected at 0-36 hr after treatment; conditions: rat
[5] = The amount of unchanged compound in urine collected at 0-54 hr after treatment; conditions: rat
[6] = The amount of unchanged compound in urine collected at 0-72 h after treatment; conditions: rat
Rattus norvegicus [7] = assay: The total 18 hr urinary excretion of the unchanged form of compound in urine was reported as log (percent X 10) of the administered dose by HPLC technique; assay type: ADME, organism-based; conditions: in vivo; method in brief: as §2
Rattus norvegicus [8] = assay: The total 18 hr urinary excretion of unchanged compound reported as log (percent X 10) of the administered dose; conditions: in vivo
Rattus norvegicus [9] = assay: The total 54 h urinary excretion of unchanged compound reported as log (percent X 10) of the administered dose; conditions: in vivo
Rattus norvegicus [10] = assay: The total 72 hr urinary excretion of unchanged compound reported as log (percent X 10) of the administered dose; conditions: in vivo
Rattus norvegicus [11] = assay: The total 36 hr urinary excretion of unchanged compound reported as log (percent X 10) of the administered dose; conditions: in vivo
[12] = octanol/water
Rattus norvegicus [13] = species: Rattus norvegicus; conditions: in vivo, 18 h
in vivo = conditions: rat, urine
Rattus norvegicus [14] = species: Rattus norvegicus; assay: as §1; assay type: functional; method in brief: as §2
[15] = The octanol/water partition coefficient was determined; assay type: physicochemical; conditions: read-out: Log K
Method in brief: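 Classical shake-flask octanol/water partitioning with 1 M ammonium chloride buffer, pH 9.0, as the aqueous phase. For one compound the aqueous phase was 0.14 M sodium acetate-barbital buffer, pH 3.6. Concentrations in the octanol and/or aqueous layer were read by UV spectrophotometry.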

Row | Structure (SMILES) | logP [1] | dose excreted [2] | dose excreted [3] | dose excreted [4] | dose excreted [5] | dose excreted [6] | log(10 × % of dose excreted unchanged in urine) (Rattus norvegicus [7]) | Log BR (Rattus norvegicus [8]) | Log BR (Rattus norvegicus [9]) | Log BR (Rattus norvegicus [10]) | Log BR (Rattus norvegicus [11]) | Log k' [12] | Log BR (Rattus norvegicus [13]) | dose excreted (in vivo) | Amount excreted (Rattus norvegicus [14]) | logP [15]
1 | COC(=S)NCCn1c([N+](=O)[O-])cnc1C [CARNIDAZOLE] | 0.9 | 6.5% | 6.7% | 21.5% | 23.1% | 23.1% | 1.819 | 1.826 | 2.364 | 2.364 | 2.33 | 0.465 | – | – | – | –
2 | CC(C)c1ncc([N+](=O)[O-])n1C [IPRONIDAZOLE] | 1.06 | 2.5% | 4.3% | 9.1% | 9.1% | 9.1% | 1.398 | 1.633 | 1.96 | 1.96 | 1.96 | 0.45 | – | – | – | –
3 | CCN(CC)CCOCCn1c([N+](=O)[O-])cnc1C | -0.38 | – | 23.4% | 28.5% | 28.5% | 28.5% | – | 2.369 | 2.455 | 2.455 | 2.455 | 0.021 | – | – | – | –
4 | Cc1ncc([N+](=O)[O-])n1CCO [METRONIDAZOLE] | -0.1 | 25% | 30.5% | 49.2% | 49.2% | 49.2% | 2.407 | 2.484 | 2.692 | 2.692 | 2.692 | -0.067 | – | – | – | –
5 | Cc1ncc([N+](=O)[O-])n1CC(O)Cn1c([N+](=O)[O-])cnc1C | 0.31 | – | 18.2% | 22.8% | 22.8% | 22.8% | – | 2.26 | 2.358 | 2.358 | 2.358 | 0.199 | 2.196 | 15.7% | – | –
6 | Cc1ncc([N+](=O)[O-])n1CCS(C)(=O)=O | -0.35 | – | 25.2% | 27.9% | 28% | 28% | 2.394 | 2.401 | 2.448 | 2.448 | 2.446 | -0.097 | – | – | 24.8% | –
7 | O=[N+]([O-])c1c[nH]cn1 | – | – | 33.8% | 39.9% | 46.1% | 46.1% | – | 2.529 | 2.664 | 2.664 | 2.601 | 0 | – | – | – | –
8 | Cn1c([N+](=O)[O-])cnc1CO | -0.03 | – | 32.6% | 56.8% | 60.6% | 64.9% | – | 2.513 | 2.782 | 2.81 | 2.754 | -0.11 | – | – | – | –
9 | O=C1NCCN1c1ncc([N+](=O)[O-])s1 [NIRIDAZOLE] | 0.92 | – | 4.6% | 7.3% | 7.3% | 7.3% | – | 1.663 | 1.861 | 1.861 | 1.861 | 0.363 | – | – | – | –
10 | CN1CCN(Cc2ncc([N+](=O)[O-])n2C)CC1 | -0.33 | – | 41.7% | 45.5% | 45.5% | 45.5% | – | 2.62 | 2.658 | 2.658 | 2.658 | 0.014 | – | – | – | –
11 | Cc1ncc([N+](=O)[O-])n1CC(=O)Nc1ncccn1 | -0.3 | 35.4% | 37.1% | 38.9% | 42.1% | 42.1% | 2.549 | 2.569 | 2.701 | 2.701 | 2.59 | -0.115 | – | – | – | –
12 | Cc1ncc([N+](=O)[O-])n1CC(O)CO (centres undefined) | – | – | 14.3% | 64.3% | 66.4% | 66.4% | – | 2.155 | 2.822 | 2.822 | 2.808 | -0.199 | – | – | – | -0.63
13 | Cn1c([N+](=O)[O-])cnc1/C=C(\Oc1ccccc1)C(=O)O | -1 | – | 2.5% | 19% | 21.7% | 21.7% | – | 1.4 | 2.337 | 2.337 | 2.28 | -0.199 | – | – | – | –
14 | CCS(=O)(=O)CCn1c([N+](=O)[O-])cnc1C [TINIDAZOLE] | -0.36 | 27.3% | 29.4% | 66.3% | 66.3% | 66.3% | 2.436 | 2.468 | 2.822 | 2.822 | 2.822 | -0.125 | – | – | – | –
15 | O=[N+]([O-])c1cnc(/C=C/c2ccc3c(c2)OCO3)n1CCO | 2.03 | – | – | 3.4% | 3.4% | 3.4% | – | 1.529 | 1.529 | 1.529 | 1.529 | 0.659 | – | – | – | –
16 | CCC(CC)C(O)Cn1c([N+](=O)[O-])cnc1C (centres undefined) | -0.08 | – | 36.4% | 51.7% | 51.7% | 51.7% | – | 2.561 | 2.713 | 2.713 | 2.713 | 0.058 | – | – | – | –
17 | Cc1ncc([N+](=O)[O-])n1CC(O)CCl (centres undefined) [ORNIDAZOLE] | – | 11.7% | 13.2% | 29.6% | 36.9% | 42.1% | 2.068 | 2.121 | 2.567 | 2.625 | 2.471 | – | – | – | – | –
18 | Cn1c([N+](=O)[O-])cnc1C=O | -0.69 | 10.4% | 10.6% | 29.9% | 29.9% | 29.9% | 2.023 | 2.025 | 2.477 | 2.477 | 2.477 | -0.067 | – | – | – | –
19 | Cn1c([N+](=O)[O-])cnc1/C=C/c1ccnc(N)n1 [AZANIDAZOLE] | 0.85 | 11.3% | 13.8% | 16% | 16% | 16% | 2.054 | 2.142 | 2.202 | 2.202 | 2.202 | 0.423 | – | – | – | –
20 | Nc1ncc(S(=O)(=O)c2ccc([N+](=O)[O-])cc2)s1 | -0.43 | – | 48.6% | 64.7% | 64.7% | 64.7% | – | 2.687 | 2.811 | 2.811 | 2.811 | -0.049 | – | – | – | –
21 | O=[N+]([O-])c1cncn1CCN1CCOCC1 [NIMORAZOLE] | – | – | 43.6% | 52.4% | 52.4% | 52.4% | – | 2.639 | 2.719 | 2.719 | 2.719 | 0.188 | – | – | – | –
22 | Cn1c([N+](=O)[O-])cnc1C1CC1 | 1 | – | 4.1% | 12.9% | 12.9% | 12.9% | – | 1.613 | 2.113 | 2.113 | 2.113 | 0.455 | – | – | – | –
23 | Cc1ncc([N+](=O)[O-])n1CC(=O)N1CCN(C(=O)Cn2c([N+](=O)[O-])cnc2C)CC1 | – | – | 14.3% | 18.6% | 18.6% | 18.6% | – | 2.155 | 2.27 | 2.27 | 2.27 | 0.028 | – | – | – | –
